Active and inactive are the calls of the source. The rule behind the calls is not given here.
Tests used:
Mus musculus [1] = test: Toxicity in chloroquine-sensitive Plasmodium berghei NK-173 infected Swiss albino mouse assessed as mortality at 38.5 mg/kg, ip qd for 3 days measured up to 4 days; format: organism-based; design: dose 38.5 mg/kg, route intraperitoneal; settings: in vivo
Outline: (§1)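 Female Swiss albino mice (18–20 g) were infected i.v. on day 0 with 10^6 parasitized RBC in 0.2 ml PBS from a donor mouse, in groups of 10. Dosing was i.p. over days 0–3 and stopped if toxicity appeared. Chloroquine control was 100 µmoles/kg. Giemsa tail smears and RBC counts were taken on days 4, 7, 8, 9, 10 and 14. Mice were followed for deaths.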

[2] = Cytotoxicity against Swiss mouse peritoneal macrophages at 20 uM after 5 days by MTT assay; format: cell-based, Peritoneal macrophage cell
Outline: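 Thioglycolate-elicited peritoneal macrophages from female Swiss mice, 5 × 10^4/well in RPMI 1640 with 10% FCS, 25 mM Hepes and 2 mM L-glutamine. Washed at 4 h to remove fibroblasts. Drug-containing medium added at 48 h, stopped at day 5. Viability read by MTT.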

Plasmodium berghei [3] = test: Antimalarial activity against chloroquine-sensitive Plasmodium berghei NK-173 infected in Swiss albino mouse assessed as quantal survival at 76.9 mg/kg, ip qd for 3 days measured on day 14; format: functional, organism-based; design: dose 76.9 mg/kg; outline: as §1
Plasmodium berghei [4] = test: Antimalarial activity against chloroquine-sensitive Plasmodium berghei NK-173 infected in Swiss albino mouse assessed as reduction parasitemia at 76.9 mg/kg, […] by Giemsa staining relative to control; format: functional; design: scale not given: the % may be the effect or the level left; settings: route intraperitoneal
Plasmodium berghei [5] = test: Antimalarial activity against chloroquine-sensitive Plasmodium berghei NK-173 infected in Swiss albino mouse assessed as host survival at 76.9 mg/kg, ip qd for 3 days measured on day 30; format: functional; settings: NK-173, ip, route intraperitoneal; outline: as §1
Plasmodium berghei [6] = test: Antimalarial activity against chloroquine-sensitive Plasmodium berghei NK-173 infected in Swiss albino mouse assessed as quantal survival at 76.9 mg/kg, ip qd for 3 days measured on day 10; format: functional, organism-based; design: dose 76.9 mg/kg; outline: as §1
Plasmodium berghei [7] = test: Antimalarial activity against chloroquine-sensitive Plasmodium berghei NK-173 infected in Swiss albino mouse assessed as quantal survival at 38.5 mg/kg, ip administered 4 times per day for 3 days measured on day 8; format: functional, organism-based; design: dose 38.5 mg/kg; outline: as §1
Plasmodium berghei [8] = test: Antimalarial activity against chloroquine-sensitive Plasmodium berghei NK-173 infected in Swiss albino mouse assessed as quantal survival at 38.5 mg/kg, ip qd for 3 days measured on day 9; format: functional, organism-based; design: dose 38.5 mg/kg; outline: as §1
Plasmodium berghei [9] = test: Antimalarial activity against chloroquine-sensitive Plasmodium berghei NK-173 infected in Swiss albino mouse assessed as host survival at 38.5 mg/kg, ip qd for 3 days measured on day 30; format: functional; settings: NK-173, ip, route intraperitoneal; outline: as §1
Plasmodium berghei [10] = test: Antimalarial activity against chloroquine-sensitive Plasmodium berghei NK-173 infected in Swiss albino mouse assessed as quantal survival at 38.5 mg/kg, ip administered 4 times per day for 3 days measured on day 14; format: functional, organism-based; design: dose 38.5 mg/kg; outline: as §1
Plasmodium berghei [11] = test: Antimalarial activity against chloroquine-sensitive Plasmodium berghei NK-173 infected in Swiss albino mouse assessed as host survival at 100 mg/kg, ip bid for 3 days measured on day 30; format: functional; settings: NK-173, ip, route intraperitoneal; outline: as §1
Plasmodium berghei [12] = test: Antimalarial activity against chloroquine-sensitive Plasmodium berghei NK-173 infected in Swiss albino mouse assessed as reduction parasitemia at 38.5 mg/kg, ip qd […] by Giemsa staining relative to control; format: functional; design: scale not given: the % may be the effect or the level left; settings: route intraperitoneal
Outline: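 Four-day Peters test in female Swiss albino mice (18–20 g), groups of 10. Infected i.v. on day 0 with 10^6 parasitized RBC in 0.2 ml PBS, then dosed i.p. on days 0–3, stopped if toxicity appeared. Parasitemia read from Giemsa-stained tail-blood smears and reported as % reduction at day 4.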

Mus musculus [13] = test: Toxicity in chloroquine-sensitive Plasmodium berghei NK-173 infected Swiss albino mouse assessed as death day at 100 mg/kg, ip bid for 3 days measured up to 4 days; format: organism-based; design: dose 100 mg/kg, route intraperitoneal; settings: in vivo; outline: as §1
Mus musculus [14] = test: Toxicity in chloroquine-sensitive Plasmodium berghei NK-173 infected Swiss albino mouse assessed as mortality at 38.5 mg/kg, ip administered 4 times per day for 3 days measured up to 4 days; format: organism-based; design: dose 38.5 mg/kg, route intraperitoneal; settings: in vivo; outline: as §1
Plasmodium berghei [15] = test: Antimalarial activity against chloroquine-sensitive Plasmodium berghei NK-173 infected in Swiss albino mouse assessed as quantal survival at 100 mg/kg, ip bid for 3 days measured on day 14; format: functional, organism-based; design: dose 100 mg/kg; outline: as §1
Plasmodium berghei [16] = test: Antimalarial activity against chloroquine-sensitive Plasmodium berghei NK-173 infected in Swiss albino mouse assessed as quantal survival at 38.5 mg/kg, ip qd for 3 days measured on day 14; format: functional, organism-based; design: dose 38.5 mg/kg; outline: as §1
Leishmania donovani [17] = test: Antileishmanial activity against promastigote forms of Leishmania donovani MHOM/ET/67/HU3 after 3 days by MTT assay; format: functional, organism-based; settings: MHOM/ET/67/HU3, 72 h
Outline: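 Log-phase promastigotes at 10^6 cells/mL in supplemented M-199. Serial dilutions gave final concentrations of 100 µM to 50 nM, in triplicate. Incubated 3 days at 27 °C, dark, 5% CO2. Viability read by MTT reduction, with Triton X100/HCl lysis and absorbance at 570 nm. IC50 ± SD.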

Leishmania donovani [18] = test: Antileishmanial activity against amastigotes forms of Leishmania donovani MHOM/ET/67/HU3 infected in Swiss mouse peritoneal macrophages at 20 uM after 5 days; format: functional, organism-based
Outline: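 Peritoneal macrophages from female Swiss mice (18–20 g) infected after 24 h with stationary-phase L. donovani promastigotes at 10 parasites per macrophage. Free promastigotes removed at 18 h, then amastigotes treated. Medium with drug renewed at 48 h, stopped at day 5. Percentage of infected macrophages scored microscopically after Giemsa staining. Run in triplicate.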

Plasmodium berghei [19] = test: Antimalarial activity against chloroquine-sensitive Plasmodium berghei NK-173 infected in Swiss albino mouse assessed as quantal survival at 38.5 mg/kg, ip qd for 3 days measured on day 10; format: functional, organism-based; design: dose 38.5 mg/kg; outline: as §1
Plasmodium berghei [20] = test: Antimalarial activity against chloroquine-sensitive Plasmodium berghei NK-173 infected in Swiss albino mouse assessed as quantal survival at 38.5 mg/kg, ip administered 4 times per day for 3 days measured on day 7; format: functional, organism-based; design: dose 38.5 mg/kg; outline: as §1
Plasmodium berghei [21] = test: Antimalarial activity against chloroquine-sensitive Plasmodium berghei NK-173 infected in Swiss albino mouse assessed as quantal survival at 76.9 mg/kg, ip qd for 3 days measured on day 7; format: functional, organism-based; design: dose 76.9 mg/kg; outline: as §1
[22] = system: Trypanosoma brucei brucei; test: Trypanocidal activity against Trypanosoma brucei brucei by drug incubation infectivity test; format: functional; settings: read-out: MEC
Plasmodium berghei [23] = test: Antimalarial activity against chloroquine-sensitive Plasmodium berghei NK-173 infected in Swiss albino mouse assessed as quantal survival at 38.5 mg/kg, ip qd for 3 days measured on day 7; format: functional, organism-based; design: dose 38.5 mg/kg; outline: as §1
Plasmodium berghei [24] = test: Antimalarial activity against chloroquine-sensitive Plasmodium berghei NK-173 infected in Swiss albino mouse assessed as host survival at 38.5 mg/kg, ip administered 4 times per day for 3 days measured on day 30; format: functional; settings: NK-173, ip, route intraperitoneal; outline: as §1
Mus musculus [25] = test: Toxicity in chloroquine-sensitive Plasmodium berghei NK-173 infected Swiss albino mouse assessed as mortality at 76.9 mg/kg, ip qd for 3 days measured up to 4 days; format: organism-based; design: dose 76.9 mg/kg, route intraperitoneal; settings: in vivo; outline: as §1
Plasmodium falciparum = test: Antimalarial activity against Plasmodium falciparum 3D7 infected in human O positive erythrocytes assessed as reduction of parasite growth after 24 to 44 hrs by Giemsa staining; format: functional, organism-based
Outline: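 Sorbitol-synchronized ring-stage 3D7 parasites in O+ erythrocytes (5% v/v suspension, 0.5% parasitemia) exposed to compounds from DMSO stock for 44 h at 37 °C. Growth measured by pLDH ELISA after freeze-thaw hemolysis and by Giemsa thin smears at 24 and 44 h, counting at least 5000 erythrocytes. Expressed as % reduction against medium-only control.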

Structure (SMILES): COc1cc(-c2c3nc(c(N4C(=O)CC[C@H]4C(=O)O)c4ccc([nH]4)c(-c4cc(OC)c(OC)c(OC)c4)c4nc(cc5ccc2[nH]5)C=C4)C=C3)cc(OC)c1OC
- Activity (Mus musculus [1]): Non-toxic
- CC50 at 120 h [2]: > 100 µM
- Survival (Plasmodium berghei [3]): inactive
- Activity (Plasmodium berghei [4]): 40%
- survival at 76.9 mg/kg (Plasmodium berghei [5]): 0%
- Survival (Plasmodium berghei [6]): inactive
- Survival (Plasmodium berghei [7]): Active
- Survival (Plasmodium berghei [8]): inactive
- survival at 38.5 mg/kg (Plasmodium berghei [9]): 0%
- Survival (Plasmodium berghei [10]): inactive
- survival at 100 mg/kg (Plasmodium berghei [11]): 0%
- Activity (Plasmodium berghei [12]): 0%
- Time (Mus musculus [13]): 2 days
- Activity (Mus musculus [14]): Non-toxic
- Survival (Plasmodium berghei [15]): inactive
- Survival (Plasmodium berghei [16]): inactive
- IC50 (Leishmania donovani [17]): 57.2 µM
- Activity (Leishmania donovani [18]): inactive
- Survival (Plasmodium berghei [19]): inactive
- Survival (Plasmodium berghei [20]): Active
- Survival (Plasmodium berghei [21]): Active
- minimal effective concentration [22]: 25 µM
- Survival (Plasmodium berghei [23]): Active
- survival at 38.5 mg/kg (Plasmodium berghei [24]): 0%
- Activity (Mus musculus [25]): Non-toxic
- IC50 (Plasmodium falciparum): 0.02 µM
